Measured values from ChEMBL document CHEMBL1152557, “Solution-phase parallel synthesis of substituted chalcones and their antiparasitary activity against Giardia lamblia” (Bioorg Med Chem, 2009).
≈ marks a conversion by molar mass, not a printed value. Calls of active or inactive are those of the source. The rule behind the calls is not given here.

What was measured:
Format in all cases: functional, organism-based
Giardia intestinalis [1] = test: Antigiardial activity against Giardia lamblia WB (ATCC 30957) trophozoites after 24 hrs by trypan blue assay; settings: Giardia duodenalis; for LC50: read-out: LD50 (the source's name)
Method in brief: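 Mid-log trophozoites, ice-chilled 20 min and counted by hemocytometer, 1.5 × 10⁵ cells per well in 1.5 mL final volume, incubated 24 h at 37 °C with compounds (DMSO stock diluted in medium, DMSO ≤5% v/v) at 100 µg/mL, then 1–100 µg/mL for selected ones. Metronidazole 1–5 µg/mL and DMSO controls. Plates ice-chilled 20 min, cells resuspended, counted. Mortality by trypan blue staining and absence of motility. IC50 and LD50 by probit analysis.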

Enterococcus faecalis = test: Antimicrobial activity against Enterococcus faecalis ATCC 29212 up to 100 ug/mL by broth microdilution assay
Staphylococcus aureus = test: Antimicrobial activity against Staphylococcus aureus ATCC 29213 up to 100 ug/mL by broth microdilution assay
Pseudomonas aeruginosa = test: Antimicrobial activity against Pseudomonas aeruginosa ATCC 27853 up to 100 ug/mL by broth microdilution assay
Escherichia coli = test: Antimicrobial activity against Escherichia coli ATCC 25922 up to 100 ug/mL by broth microdilution assay
Giardia intestinalis [2] = test: Antigiardial activity against Giardia lamblia WB (ATCC 30957) trophozoites assessed as mild activity after 24 hrs by trypan blue assay; settings: Giardia duodenalis
Method in brief: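 Mid-log trophozoites chilled on ice 20 min, resuspended and counted by hemocytometer; 1.5 × 10⁵ cells per well, final volume 1.5 mL, incubated 24 h at 37 °C with compound (DMSO stock diluted in medium, DMSO ≤5% v/v) at 100 µg/mL. Plates re-chilled on ice 20 min before counting. Mortality from trypan blue staining plus loss of motility. Controls: metronidazole 1–5 µg/mL, DMSO vehicle.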

Question: Which IC50 (Giardia intestinalis [1]) does the source give for `COc1ccc(C(=O)/C=C/c2ccc(Cl)cc2)cc1` here?
Answer: 15 µg/mL (≈ 55.1 µM)

Question: And the LC50 (Giardia intestinalis [1])?
Answer: 7.52 µg/mL (≈ 27.6 µM)

Question: What about the Activity (Enterococcus faecalis) of the same molecule?
Answer: inactive

Question: What about the Activity (Staphylococcus aureus) of the same molecule?
Answer: inactive

Question: What about the Activity (Pseudomonas aeruginosa) of the same molecule?
Answer: inactive

Question: What about the Activity (Escherichia coli) of the same molecule?
Answer: inactive

Question: For `COc1ccc(/C=C/C(=O)c2ccc(OC)cc2)cc1`, which Activity (Enterococcus faecalis) is on record?
Answer: inactive

Question: What about the Activity (Staphylococcus aureus) of the same molecule?
Answer: inactive

Question: What about the Activity (Pseudomonas aeruginosa) of the same molecule?
Answer: inactive

Question: What about the Activity (Escherichia coli) of the same molecule?
Answer: inactive

Question: What about the Activity (Giardia intestinalis [2]) of the same molecule?
Answer: Active

Question: What does the source list for `COc1ccc(C(=O)/C=C/c2ccccc2F)cc1`?
Answer: IC50 (Giardia intestinalis [1]): 12.7 µg/mL (≈ 49.6 µM); LC50 (Giardia intestinalis [1]): 1.99 µg/mL (≈ 7.77 µM); Activity (Enterococcus faecalis): inactive; Activity (Staphylococcus aureus): inactive; Activity (Pseudomonas aeruginosa): inactive; Activity (Escherichia coli): inactive

Question: With `Cc1ncc([N+](=O)[O-])n1CCO` [METRONIDAZOLE] as the molecule, how does the IC50 (Giardia intestinalis [1]) read?
Answer: 2.88 µg/mL (≈ 16.8 µM)

Question: And the LC50 (Giardia intestinalis [1])?
Answer: 1.63 µg/mL (≈ 9.52 µM)

Question: `Cc1ccc(/C=C/C(=O)c2ccc(F)cc2)cc1` was tested. Which IC50 (Giardia intestinalis [1]) did it give?
Answer: 15.3 µg/mL (≈ 63.7 µM)

Question: What about the LC50 (Giardia intestinalis [1]) of the same molecule?
Answer: 9.67 µg/mL (≈ 40.2 µM)

Question: What about the Activity (Enterococcus faecalis) of the same molecule?
Answer: inactive

Question: What about the Activity (Staphylococcus aureus) of the same molecule?
Answer: inactive

Question: And the Activity (Pseudomonas aeruginosa)?
Answer: inactive

Question: What about the Activity (Escherichia coli) of the same molecule?
Answer: inactive

Question: `Cc1ccc(/C=C/C(=O)c2ccccc2)cc1` was tested. Which Activity (Enterococcus faecalis) did it give?
Answer: inactive

Question: What about the Activity (Staphylococcus aureus) of the same molecule?
Answer: inactive

Question: And the Activity (Pseudomonas aeruginosa)?
Answer: inactive

Question: And the Activity (Escherichia coli)?
Answer: inactive

Question: And the Activity (Giardia intestinalis [2])?
Answer: Active

Question: Which Activity (Enterococcus faecalis) does the source give for `COc1ccc(/C=C/C(=O)c2ccccc2)cc1` here?
Answer: inactive

Question: What about the Activity (Staphylococcus aureus) of the same molecule?
Answer: inactive

Question: What about the Activity (Pseudomonas aeruginosa) of the same molecule?
Answer: inactive

Question: And the Activity (Escherichia coli)?
Answer: inactive

Question: What about the Activity (Giardia intestinalis [2]) of the same molecule?
Answer: Active

Question: Which Activity (Enterococcus faecalis) does the source give for `COc1ccc(C(=O)/C=C/c2ccccc2)cc1` here?
Answer: inactive

Question: And the Activity (Staphylococcus aureus)?
Answer: inactive

Question: And the Activity (Pseudomonas aeruginosa)?
Answer: inactive

Question: What about the Activity (Escherichia coli) of the same molecule?
Answer: inactive

Question: And the Activity (Giardia intestinalis [2])?
Answer: Active

Question: With `COc1ccc(/C=C/C(=O)c2ccc(Cl)cc2)cc1` as the molecule, how does the Activity (Enterococcus faecalis) read?
Answer: inactive

Question: And the Activity (Staphylococcus aureus)?
Answer: inactive

Question: And the Activity (Pseudomonas aeruginosa)?
Answer: inactive

Question: What about the Activity (Escherichia coli) of the same molecule?
Answer: inactive

Question: What about the Activity (Giardia intestinalis [2]) of the same molecule?
Answer: Active

Question: For `COc1ccc(C(=O)/C=C/c2ccc(OC)cc2OC)cc1`, which Activity (Enterococcus faecalis) is on record?
Answer: inactive

Question: And the Activity (Staphylococcus aureus)?
Answer: inactive

Question: And the Activity (Pseudomonas aeruginosa)?
Answer: inactive

Question: What about the Activity (Escherichia coli) of the same molecule?
Answer: inactive

Question: What about the Activity (Giardia intestinalis [2]) of the same molecule?
Answer: Active
